Experimental data pooled from the literature.
Protocols differ between the studies behind these lines.
Target: Dual specificity mitogen-activated protein kinase kinase 6 (MAP2K6, Homo sapiens, UniProt P52564)
Sequence (P52564 1-334, as in one of the studies): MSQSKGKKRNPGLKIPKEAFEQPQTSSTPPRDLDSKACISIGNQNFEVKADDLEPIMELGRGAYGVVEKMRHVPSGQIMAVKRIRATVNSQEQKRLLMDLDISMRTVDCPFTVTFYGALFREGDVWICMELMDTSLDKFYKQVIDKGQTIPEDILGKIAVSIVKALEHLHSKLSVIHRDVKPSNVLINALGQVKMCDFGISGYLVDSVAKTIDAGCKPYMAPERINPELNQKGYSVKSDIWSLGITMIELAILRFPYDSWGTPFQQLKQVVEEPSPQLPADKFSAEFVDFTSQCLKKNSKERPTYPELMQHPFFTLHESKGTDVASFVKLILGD

| Structure (SMILES) | read-out | method | concentration | remaining binding |
| --- | --- | --- | --- | --- |
| COc1cnc(Nc2cccc(S(N)(=O)=O)c2)nc1N1CCN(c2ccccc2)CC1 | binding | competition with immobilised ligand | 1 µM | 100% |
| Cc1cnc(Nc2ccc(C(=O)N3CCC(N4CCCC4)CC3)cc2)nc1-c1cc2ccccc2s1 | binding | competition with immobilised ligand | 1 µM | 30% |
| C[C@H](c1ccnc(Nc2nc3ccc(-c4cc(N(C)C)ncn4)cc3[nH]2)c1)N1CCN(C(=O)CC(F)(F)F)CC1 | cell-free assay | competition with immobilised ligand | 0.1 µM | 96% |
| COc1ncc2cc3ccccc3nc2c1C#N | cell-free assay | competition with immobilised ligand | 5 µM | 100% |
| C[C@@H]1CCN(c2nccc(-c3cnn4ncccc34)n2)C1 | binding |  | 1 µM | 100% |
| O=C(NCC1CCOCC1)c1n[nH]cc1NC(=O)c1c(F)cccc1F | binding | competition with immobilised ligand | 1 µM | 95% |
| C[C@H](NC(=O)c1cnc2n1[C@](C)(Cc1ccc(C#N)cc1)C(=O)N2c1cc(Cl)c(F)c(Cl)c1)C(=O)NC1(c2ccccn2)CC1 | cell-free assay | competition with immobilised ligand | 1 µM | 80% |
| N[C@@H]1CCN(c2nccc(-c3cnn4ncccc34)n2)C1 | binding |  | 1 µM | 100% |
| O=C(NCCCN1CCOCC1)c1ccc(Nc2nccc(-c3cc4ccccc4s3)n2)cc1 | binding | competition with immobilised ligand | 1 µM | 76% |
| Cc1cnn2ncc(-c3ccnc(N(C)C)n3)c2c1 | binding |  | 1 µM | 100% |
| C=CC(=O)N1CCC(C(=O)NCC(=O)N2CCN(c3nc(-c4cnc(N)nc4C(F)F)nc(N4CCOCC4)n3)CC2)CC1 | binding | competition with immobilised ligand | 1 µM | 100% |
| CCC(=O)N[C@@H]1CC[C@H](C(=O)N(C)c2ccc(-c3nc4ccccc4o3)cc2)C1 | cell-free assay | competition with immobilised ligand | 1 µM | 100% |
| Nc1ncc2c(n1)-c1c([nH]c3ccc(C#CC4CC4)cc13)CCCC2 | binding | competition with immobilised ligand | 1 µM | 100% |
| CN(C)c1nccc(-c2cnn3ncccc23)n1 | binding |  | 1 µM | 58% |
| Cc1c(C(=O)O)cc(-c2ccc(C3CCNCC3)cc2)c2ccc(-c3ccc(C(F)(F)F)cc3)cc12 | binding | competition with immobilised ligand | 1 µM | 100% |
| FC(F)(F)Oc1cccc(-c2cnc3ccc(-c4ccncc4)nn23)c1 | cell-free assay | competition with immobilised ligand | 5 µM | 84% |
| CN(C)c1nccc(-c2cnc3ncccn23)n1 | binding |  | 1 µM | 99% |
| CC(=O)C1=C(C)N(c2cccc(C(F)(F)F)c2)C(=O)N[C@@H]1c1ccc(C#N)nc1 | cell-free assay | competition with immobilised ligand | 1 µM | 94.6% |
| CN(C)c1ncc(F)c(-c2cnn3ncccc23)n1 | binding |  | 1 µM | 100% |
| CN([C@@H]1CCc2c(CC(=O)O)c3ccccc3n2C1)S(=O)(=O)c1ccc(F)cc1 | cell-free assay | competition with immobilised ligand | 1 µM | 100% |
| O=C(c1ccc(Nc2ncc(Cl)c(-c3ccc(Cl)s3)n2)cc1)N1CCC(N2CCCC2)CC1 | binding | competition with immobilised ligand | 1 µM | 29% |
| CC1=C(C#N)[C@@H](c2ccc3[nH]nc(C)c3c2)C(C#N)=C(c2ccc(Cl)cc2)N1 | cell-free assay | competition with immobilised ligand | 1 µM | 100% |
| c1cnn2ncc(-c3ccnc(N4CCC45COC5)n3)c2c1 | binding |  | 1 µM | 100% |
